Results taken from ChEMBL document CHEMBL4270630.

How the values were obtained:
Influenza A virus [1] = assay: Antiviral activity against Influenza A virus A/PR/8/34(H1N1) GFP-fused pseudotyped lentiviral particle expressing H1-HA/N1-NA infected in MDCK cells assessed as inhibition of pseudoparticle entry after 3 days by flow cytometry; type: functional, organism-based; conditions: A/Puerto Rico/8/1934(H1N1)
Summary of the method: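 MDCK cells were seeded at 7500/well and one day later were exposed to compounds plus GFP lentiviral pseudoparticles bearing A/PR/8/34 H1-HA and N1-NA, with HA0 activated by trypsin. After 3 days the cells were trypsinized, fixed in paraformaldehyde and analysed for GFP by flow cytometry. Entry inhibition was taken as the reduction in GFP signal. Data are the mean ± SEM of four independent experiments.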

Influenza B virus [2] = assay: Antiviral activity against Influenza B virus B/HK/05/72 infected in MDCK cells assessed as reduction in virus-induced cytopathic effect after 3 days by microscopic method; type: functional, organism-based; conditions: B/Hong Kong/05/1972, MDCK, 72 h
Summary of the method: (§1)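 Semi-confluent MDCK cells were infected at an MOI of 0.0004 PFU/cell in Ultra-MDCK infection medium with 2 μg/mL TPCK-trypsin, together with compounds. After 3 days at 35 °C, CPE was scored by microscopy and confirmed by MTS formazan viability. EC50 is the concentration giving 50% inhibition of virus-induced CPE. Values are means of two to five independent tests.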

Influenza A virus [3] = assay: Antiviral activity against Influenza A virus A/PR/8/34(H1N1) infected in MDCK cells assessed as reduction in virus-induced cytopathic effect after 3 days by microscopic method; type: functional, organism-based, A/Puerto Rico/8/1934(H1N1); conditions: Influenza A virus, A/Puerto Rico/8/1934(H1N1), MDCK, 72 h; summary of the method: as §1
[4] = Cytotoxicity against MDCK cells assessed as alteration in cell morphology after 3 days by microscopic method; type: cell-based, Canis lupus familiaris; conditions: dog
Summary of the method: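 Mock-infected MDCK cells were treated with compounds in parallel with the antiviral assay, 3 days at 35 °C. MCC is the concentration causing minimal change in cell morphology by microscopy. CC50 is the 50% cytotoxic concentration by MTS formazan viability assay.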

H3N2 subtype [5] = assay: Antiviral activity against Influenza A virus A/HK/7/87(H3N2) infected in MDCK cells assessed as reduction in virus-induced cytopathic effect after 3 days by microscopic method; type: functional, organism-based; conditions: A/Hong Kong/7/1987(H3N2), 72 h; summary of the method: as §1
Influenza A virus [6] = assay: Antiviral activity against Influenza A virus A/PR/8/34(H1N1) infected in MDCK cells after 3 days by MTS assay; type: functional, organism-based, A/Puerto Rico/8/1934(H1N1); conditions: Influenza A virus, A/Puerto Rico/8/1934(H1N1), MDCK, 72 h; summary of the method: as §1
Influenza A virus [7] = assay: Antiviral activity against Influenza A virus A/Virginia/ATCC3/2009(H1N1pdm) infected in MDCK cells after 3 days by MTS assay; type: functional, organism-based, Influenza A virus (A/Virginia/03/2009(H1N1)); conditions: 72 h; summary of the method: as §1
Influenza B virus [8] = assay: Antiviral activity against Influenza B virus B/HK/05/72 infected in MDCK cells after 3 days by MTS assay; type: functional, organism-based; conditions: B/Hong Kong/05/1972, MDCK, 72 h; summary of the method: as §1
Influenza A virus [9] = assay: Antiviral activity against Influenza A virus A/Virginia/ATCC3/2009(H1N1pdm) infected in MDCK cells assessed as reduction in virus-induced cytopathic effect after 3 days by microscopic method; type: functional, organism-based, Influenza A virus (A/Virginia/03/2009(H1N1)); conditions: 72 h; summary of the method: as §1
H3N2 subtype [10] = assay: Antiviral activity against Influenza A virus A/HK/7/87(H3N2) infected in MDCK cells after 3 days by MTS assay; type: functional, organism-based; conditions: A/Hong Kong/7/1987(H3N2), 72 h; summary of the method: as §1
[11] = (§2) Cytotoxicity against MDCK cells assessed as reduction in cell viability after 3 days by MTS assay; type: cell-based, Canis lupus familiaris; conditions: dog, MDCK cells
[12] = Selectivity index, ratio of MCC for MDCK cells to EC50 for Influenza A virus A/HK/7/87(H3N2) infected in MDCK cells assessed as reduction in virus-induced cytopathic effect by microscopic method; type: toxicity, cell-based; conditions: dog, read-out: Selectivity Index
Summary of the method: (§3)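 Selectivity index is MCC divided by EC50. MCC comes from microscopy of mock-infected MDCK cells. EC50 comes from microscopic scoring of virus-induced CPE in MDCK cells infected at an MOI of 0.0004 PFU/cell with TPCK-trypsin. Both readings were taken after 3 days at 35 °C.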

[13] = Selectivity index, ratio of MCC for MDCK cells to EC50 for Influenza A virus A/Virginia/ATCC3/2009(H1N1pdm) infected in MDCK cells assessed as reduction in virus-induced cytopathic effect by microscopic method; type: toxicity, cell-based; conditions: dog, read-out: Selectivity Index; summary of the method: as §3
[14] = Selectivity index, ratio of MCC for MDCK cells to EC50 for Influenza B virus B/Ned/537/05 infected in MDCK cells assessed as reduction in virus-induced cytopathic effect by microscopic method; type: toxicity, cell-based; conditions: dog, read-out: Selectivity Index; summary of the method: as §3
[15] = Selectivity index, ratio of MCC for MDCK cells to EC50 for Influenza B virus B/HK/05/72 infected in MDCK cells assessed as reduction in virus-induced cytopathic effect by microscopic method; type: toxicity, cell-based; conditions: dog, read-out: Selectivity Index; summary of the method: as §3
[16] = Selectivity index, ratio of MCC for MDCK cells to EC50 for Influenza A virus A/PR/8/34(H1N1) infected in MDCK cells assessed as reduction in virus-induced cytopathic effect by microscopic method; type: toxicity, cell-based; conditions: dog, read-out: Selectivity Index; summary of the method: as §3
Influenza B virus [17] = assay: Antiviral activity against Influenza B virus B/Ned/537/05 infected in MDCK cells assessed as reduction in virus-induced cytopathic effect after 3 days by microscopic method; type: functional, organism-based; conditions: B/Ned/537/05, MDCK, 72 h
Summary of the method: (§4)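 Semi-confluent MDCK cells were infected at an MOI of 0.0004 PFU/cell in Ultra-MDCK infection medium with 2 μg/mL TPCK-trypsin, together with compounds. After 3 days at 35 °C, CPE was scored by microscopy and confirmed by MTS formazan viability. Values are means of two to five independent tests.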

MDCK = assay: as §2; type: cell-based, Canis lupus familiaris; conditions: dog, mdck, 72 h
Influenza B virus [18] = assay: Antiviral activity against Influenza B virus B/Ned/537/05 infected in MDCK cells after 3 days by MTS assay; type: functional, organism-based; conditions: B/Ned/537/05, MDCK, 72 h; summary of the method: as §4

Row | Structure (SMILES) | inhibition (Influenza A virus [1]) | EC50 (Influenza B virus [2]) [µM] | EC50 (Influenza A virus [3]) [µM] | MCC at 72 h [4] [µM] | EC50 (H3N2 subtype [5]) [µM] | EC50 (Influenza A virus [6]) [µM] | EC50 (Influenza A virus [7]) [µM] | EC50 (Influenza B virus [8]) [µM] | EC50 (Influenza A virus [9]) [µM] | EC50 (H3N2 subtype [10]) [µM] | CC50 at 72 h [11] [µM] | selectivity ratio [12] | selectivity ratio [13] | selectivity ratio [14] | selectivity ratio [15] | selectivity ratio [16] | EC50 (Influenza B virus [17]) [µM] | CC50 (MDCK) [µM] | EC50 (Influenza B virus [18]) [µM]
1 | COC(=O)[C@@H]1NC(=O)[C@@H]2NC(=O)[C@H](NC(=O)[C@@H]3NC(=O)[C@H]4NC(=O)[C@H](NC(=O)[C@H](Nc5c(NCc6ccc(-c7ccccc7)cc6)c(=O)c5=O)c5ccc(O)c(c5)Oc5cc4cc(O)c5C)[C@H](O)c4ccc(cc4)Oc4cc3cc(c4O)Oc3ccc(cc3)[C@H]2O)c2ccc(O)c(c2)-c2c(O)cc(O)cc21 | Dose-dependent effect |  |  |  |  |  |  |  |  |  |  |  |  |  |  |  |  |  | 
2 | CCc1ccccc1OCCN1CCCCCC1 | Dose-dependent effect |  |  |  |  |  |  |  |  |  |  |  |  |  |  |  |  |  | 
3 | CC(C)c1ccccc1NCCN1CCCCC1 | Dose-dependent effect |  |  |  |  |  |  |  |  |  |  |  |  |  |  |  |  |  | 
4 | CCCCCCCCOCc1cn([C@H]2C(=O)N[C@@H]3Cc4ccc(c(Cl)c4)Oc4cc5cc(c4O)Oc4ccc(cc4Cl)[C@@H](O[C@@H]4O[C@H](CO)[C@@H](O)[C@H](O)[C@H]4NC(C)=O)[C@H]4NC(=O)[C@H](NC(O)[C@@H]5NC(=O)[C@@H](NC3=O)c3cc(O)cc(c3)Oc3cc2ccc3O)c2ccc(O)c(c2)-c2c(O)cc(O)cc2[C@H](C(=O)O)NC4=O)nn1 (some centres undefined) |  | 1.8 | > 100 | ≥ 4 | 2.1 | 2.2 | 1.9 | 1.9 | 1.8 | 1.5 | 13 |  |  |  |  |  |  |  | 
5 | CCCCCCCCCCOCc1cn([C@H]2C(=O)N[C@@H]3Cc4ccc(c(Cl)c4)Oc4cc5cc(c4O)Oc4ccc(cc4Cl)[C@@H](O[C@@H]4O[C@H](CO)[C@@H](O)[C@H](O)[C@H]4NC(C)=O)[C@H]4NC(=O)[C@H](NC(O)[C@@H]5NC(=O)[C@@H](NC3=O)c3cc(O)cc(c3)Oc3cc2ccc3O)c2ccc(O)c(c2)-c2c(O)cc(O)cc2[C@H](C(=O)O)NC4=O)nn1 (some centres undefined) |  | > 100 | > 100 | 4 | > 100 | > 100 | > 100 | > 100 | > 100 | > 100 | 3.7 |  |  |  |  |  |  |  | 
6 | CCN(CC)CCCC(C)Nc1ccnc2cc(Cl)ccc12 (centres undefined) | Dose-dependent effect |  |  |  |  |  |  |  |  |  |  |  |  |  |  |  |  |  | 
7 | CC(=O)N[C@H]1[C@H](O[C@@H]2c3ccc(c(Cl)c3)Oc3cc4cc(c3O)Oc3ccc(cc3Cl)C[C@H]3NC(=O)[C@H](n5cc(CO[C@@H]6[C@H](OCc7ccccc7)[C@@H](OCc7ccccc7)[C@H](O[C@H]7[C@H](OCc8ccccc8)[C@@H](OCc8ccccc8)[C@H](Sc8ccccc8)O[C@@H]7COCc7ccccc7)O[C@@H]6COCc6ccccc6)nn5)c5ccc(O)c(c5)Oc5cc(O)cc(c5)[C@H](NC3=O)C(=O)N[C@H]4C(O)N[C@H]3C(=O)N[C@H]2C(=O)N[C@@H](C(=O)O)c2cc(O)cc(O)c2-c2cc3ccc2O)O[C@H](CO)[C@@H](O)[C@@H]1O (some centres undefined) |  | 6.6 | > 100 | ≥ 20 | 8.9 | > 100 | 7.3 | 4 | 8.9 | 20 | > 100 |  |  |  |  |  |  |  | 
8 | CCCCCCCCSC1=C(SCCCCCCCC)C(=O)N(Cc2cn(C3C(=O)N[C@@H]4Cc5ccc(c(Cl)c5)Oc5cc6cc(c5O)Oc5ccc(cc5Cl)[C@@H](O[C@@H]5O[C@H](CO)[C@@H](O)[C@H](O)[C@H]5NC(C)=O)[C@H]5NC(=O)[C@H](NC(O)[C@@H]6NC(=O)[C@@H](NC4=O)c4cc(O)cc(c4)Oc4cc3ccc4O)c3ccc(O)c(c3)-c3c(O)cc(O)cc3[C@H](C(=O)O)NC5=O)nn2)C1=O (some centres undefined) |  |  | 9.2 | 73 | 8.9 | 12 | 3.4 |  | 4.4 | 6.3 |  | 10 | 10 | 10 | 10 | 10 | 6.7 | 49 | 7.2
9 | CC(=O)N[C@H]1[C@H](O[C@@H]2c3ccc(c(Cl)c3)Oc3cc4cc(c3O)Oc3ccc(cc3Cl)C[C@H]3NC(=O)[C@H](N5C(=O)C(SC[C@H]6O[C@@H]7OC(C)(C)O[C@@H]7[C@H]7OC(C)(C)O[C@H]76)=C(SC[C@H]6O[C@@H]7OC(C)(C)O[C@@H]7[C@H]7OC(C)(C)O[C@H]76)C5=O)c5ccc(O)c(c5)Oc5cc(O)cc(c5)[C@H](NC3=O)C(=O)N[C@H]4C(O)N[C@H]3C(=O)N[C@H]2C(=O)N[C@@H](C(=O)O)c2cc(O)cc(O)c2-c2cc3ccc2O)O[C@H](CO)[C@@H](O)[C@@H]1O (some centres undefined) |  |  | > 100 | 20 | 2.3 | 9.1 | 2.2 |  | 2.1 | 1.7 |  | 5 | 5 | 5 | 5 | 5 | > 100 | 26 | 4.2
10 | CC(=O)N[C@H]1[C@H](O[C@@H]2c3ccc(c(Cl)c3)Oc3cc4cc(c3O)Oc3ccc(cc3Cl)C[C@H]3NC(=O)[C@H](n5cc(COc6cccc7ccccc67)nn5)c5ccc(O)c(c5)Oc5cc(O)cc(c5)[C@H](NC3=O)C(=O)N[C@H]4C(O)N[C@H]3C(=O)N[C@H]2C(=O)N[C@@H](C(=O)O)c2cc(O)cc(O)c2-c2cc3ccc2O)O[C@H](CO)[C@@H](O)[C@@H]1O (some centres undefined) |  | 15 | 11 | 20 | 15 | 11 | 4.4 | 6.6 | 11 | 8 | 47 |  |  |  |  |  |  |  | 
11 | CC(=O)N[C@H]1[C@H](O[C@@H]2c3ccc(c(Cl)c3)Oc3cc4cc(c3O)Oc3ccc(cc3Cl)C[C@H]3NC(=O)[C@H](n5cc(CCOc6c7cc(C(C)(C)C)cc6Cc6cc(C(C)(C)C)cc(c6O)Cc6cc(C(C)(C)C)cc(c6O)Cc6cc(C(C)(C)C)cc(c6O)C7)nn5)c5ccc(O)c(c5)Oc5cc(O)cc(c5)[C@H](NC3=O)C(=O)N[C@H]4C(O)N[C@H]3C(=O)N[C@H]2C(=O)N[C@@H](C(=O)O)c2cc(O)cc(O)c2-c2cc3ccc2O)O[C@H](CO)[C@@H](O)[C@@H]1O (some centres undefined) |  | > 100 | > 100 | ≥ 20 | > 100 | 43 | 6.7 | 5.7 | 8.9 | 5.2 | ≥ 58 |  |  |  |  |  |  |  | 
